Test results from paper PMC12510370 (Chemical Science, 2025).
Like-named read-outs stand apart in the source and are kept apart here.

Legend:
Assay type in all cases: cell-based
A549 cells = assay: MTT
How it was run: (§1)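 MTT assay on A549, HeLa and MRC9 cells, with cells kept in the dark or irradiated at 450 nm (15.5 mW cm−2, 15 min). […] IC50 values were derived for dark and light conditions. For A549 and HeLa, PI = IC50,dark/IC50,light.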

HeLa cells [1] = assay: MTT
How it was run: as §1

normal MRC9 cells = assay: MTT
How it was run: as §1

HeLa cells [2] = assay: Mitochondrial membrane potential with JC-1; conditions: 50 μM, 15 min, positive control
How it was run: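 HeLa cells were untreated, given CCCP (50 μM, 15 min) as positive control, or treated with the test compound (4.5 nM, 24 h). Treated cells were then kept in the dark for 24 h or irradiated (450 nm, 15.5 mW cm−2, 15 min) and incubated 24 h more. Staining used JC-1 (2 μg mL−1, 20 min; λex 488 nm; monomer emission 510–530 nm, J-aggregate emission 590–610 nm).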

Molecule	IC50 (A549 cells; read-out: IC50,dark, A549, in the dark) [µM]	IC50 (A549 cells; read-out: IC50,light, A549, irradiation at 450 nm (15.5 mW cm^−2, 15 min)) [µM]	IC50 (HeLa cells [1]; read-out: IC50,dark, in the dark) [µM]	IC50 (HeLa cells [1]; read-out: IC50,light, irradiation at 450 nm (15.5 mW cm^−2, 15 min)) [µM]	IC50 (normal MRC9 cells; read-out: IC50,dark, MRC9, in the dark) [µM]	IC50 (normal MRC9 cells; read-out: IC50,light, MRC9, irradiation at 450 nm (15.5 mW cm^−2, 15 min)) [µM]	mitochondrial membrane potential (JC-1) (HeLa cells [2])
1-phenyl-5-thioxo-5,6-dihydro-[1,2,4]triazolo[1,5-c]quinazolin-1-ium-2-thiolate [p-Httqt]	> 100	> 100	> 100	> 100	> 100	> 100	
N#CC(C#N)=NNc1cccc(Cl)c1 [CCCP, carbonyl cyanide m-chlorophenyl hydrazone]							reduced the intensity of the red channel
